For 15 molecules, IC50 and inhibition results are on record in ChEMBL document CHEMBL4622938, “Discovery of phenanthridine analogues as novel chemical probes disrupting the binding of DNA to ΔFosB homodimers and ΔFosB/JunD heterodimers” (Bioorg Med Chem Lett, 2020).

SMILES strings stand for the structures. pIC50: −log10 of the molar value. A value given as a limit tells only on which side of the number the result lay.

The target of one assay is T1, Protein FosB (Homo sapiens, UniProt P53539).
T1 sequence (P53539 whole entry): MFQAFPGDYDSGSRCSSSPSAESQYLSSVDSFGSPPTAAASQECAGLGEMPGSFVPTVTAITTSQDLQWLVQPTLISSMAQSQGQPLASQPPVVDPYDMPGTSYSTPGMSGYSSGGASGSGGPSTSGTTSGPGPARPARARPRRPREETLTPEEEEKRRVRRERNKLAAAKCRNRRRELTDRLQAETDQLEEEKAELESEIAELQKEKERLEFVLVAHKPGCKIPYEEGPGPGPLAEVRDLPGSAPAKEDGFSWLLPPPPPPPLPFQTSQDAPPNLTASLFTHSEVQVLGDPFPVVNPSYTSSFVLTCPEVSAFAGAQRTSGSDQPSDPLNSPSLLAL
The experiment in a line: (§1) Inhibition of recombinant Hi6-tagged deltaFOSB (unknown origin) expressed in insect cells interaction with TAMRA labeled 5'-GTCGGTGACTCAAAACA-3' AP1 oligonucleotide measured after 15 mins by fluorescence polarization assay. The note with it: for pIC50: read-out: IC50. In outline:
(§2)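 ΔFosB homodimer, 320 nM (as monomers). Compound serially diluted, 10 concentrations over 0–200 μM in quadruplicate. Compound premixed 5 min with 25 nM TAMRA-cdk5 AP-1 19-mer duplex in 20 mM HEPES pH 7.5, 50 mM NaCl, then protein added for 15 min. FP read at ex 530/540, em 590 nm. Compound-plus-oligo wells without protein serve as the interference control. Four-parameter fit; IC50 is mean ± SD of two independent days.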
For orientation: Fluorescence polarisation rises when a labelled molecule tumbles more slowly, as on binding a larger partner.

In assay [1] the target is T2, Protein fosB/Transcription factor jun-D (Homo sapiens, UniProt P17535+P53539).
T2 sequence (P53539 whole entry): T1 sequence (P53539 whole entry)
T2 sequence (P17535 whole entry): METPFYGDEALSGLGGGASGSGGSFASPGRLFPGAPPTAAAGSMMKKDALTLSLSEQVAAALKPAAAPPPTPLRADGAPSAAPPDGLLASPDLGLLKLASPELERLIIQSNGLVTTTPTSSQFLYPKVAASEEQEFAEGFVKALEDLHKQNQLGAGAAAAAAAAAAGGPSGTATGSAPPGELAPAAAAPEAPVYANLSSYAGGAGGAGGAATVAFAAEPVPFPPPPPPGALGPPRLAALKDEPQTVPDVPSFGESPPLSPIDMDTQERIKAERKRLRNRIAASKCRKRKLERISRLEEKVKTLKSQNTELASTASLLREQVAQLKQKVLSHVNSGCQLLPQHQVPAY
As to the kind of experiment: (§3) Inhibition of recombinant Hi6-tagged deltaFOSB (unknown origin)/His6-tagged JUND (unknown origin) expressed in insect cells interaction with TAMRA labeled 5'-GTCGGTGACTCAAAACA-3' AP1 oligonucleotide measured after 15 mins by fluorescence polarization assay. Put shortly:
(§4)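 ΔFosB/JunD heterodimer, 280 nM (as monomers). Compound serially diluted, 10 concentrations over 0–200 μM in quadruplicate. Compound premixed 5 min with 25 nM TAMRA-cdk5 AP-1 19-mer duplex in 20 mM HEPES pH 7.5, 150 mM NaCl, then protein added for 15 min. FP read at ex 530/540, em 590 nm. Wells of compound with oligo and no protein check for DNA interference. IC50 from a four-parameter fit, mean ± SD of two independent days.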

Assay [2] concerns the target T3, Protein FosB (Homo sapiens) (UniProt P53539).
T3 sequence (whole entry): T1 sequence (P53539 whole entry)
Described as §1. In outline: as §2

In assay [3] the target is Protein fosB/Transcription factor jun-D (Homo sapiens) (UniProt P53539+P17535). The description is as §3. Put shortly: as §4
The target in assay [4] is T4, Protein fosB/Transcription factor jun-D (Homo sapiens, UniProt P53539+P17535).
T4 sequence (P53539 whole entry): T1 sequence (P53539 whole entry)
T4 sequence (P17535 whole entry): T2 sequence (P17535 whole entry)
The description is as §3. In outline: as §4

One may read the pIC50 as the IC50 on a negative log10 scale, so that one unit is a factor of ten. Turning to `Cc1cccc2c3c(c(C(=O)O)nc12)CCC3`, the pIC50 (on Protein FosB; in assay [1]) was below 4.00 each time.

`COc1cc(OC)c2c(C3CCN(C(C)=O)CC3)nc3c(OC)cccc3c2c1`: the pIC50 (on Protein FosB; in assay [1]) was below 4.00 each time.

`COc1cc(OC)c2c(C3CCN(C(=O)OC(C)(C)C)CC3)nc3c(OC)cccc3c2c1`: the pIC50 (on Protein FosB; in assay [1]) was below 4.00 each time.

As to `COc1cccc2c1NC(CO)C1CC=CC21` (configuration not stated), the pIC50 (at Protein FosB; in assay [1]) was below 4.00 each time.

For the molecule `COc1cccc2c1NC(C(=O)O)C1CC=CC21` (configuration not stated), the pIC50 on Protein FosB was 4.54; in assay [1], 4.88.

In the case of `CNC(=O)C1Nc2c(OC)cccc2C2C=CCC12` (configuration not stated), the pIC50 (on Protein FosB; in assay [1]) was below 4.00 throughout.

For the molecule `COc1cc(OC)c2c(C(=O)O)nc3c(OC)cccc3c2c1`, the pIC50 (at Protein FosB; in assay [1]) was below 4.00 throughout.

As to `COc1cc(OC)c2c(C3CCNCC3)nc3c(OC)cccc3c2c1`, the inhibition result in assay [2] and in assay [3] was “Dose-dependent effect” in each case. The negative-log IC50 (pIC50) was 4.24 on Protein FosB and 4.25 in assay [1].

Take `Cc1cccc2c1NC(C(=O)O)C1CC=CC21` (configuration not stated): the IC50 result (on Protein FosB; in assay [4]) was “Not Active” in each case.

Take `COc1cccc2c1N(C(C)=O)C(C(=O)O)C1CC=CC21` (configuration not stated): the pIC50 (at Protein FosB; in assay [1]) was below 4.00 throughout.

In the case of `COc1cccc2c1NC(C(=O)Nc1ccccc1)C1CC=CC21` (configuration not stated), the pIC50 (on Protein FosB; in assay [1]) was below 4.00 throughout.

`COc1cccc2c1NC(C(=O)O)C1CCCC21` (configuration not stated): the pIC50 (on Protein FosB; in assay [1]) was below 4.00 in each case.

Regarding `CCc1nc2c(OC)cccc2c2cc(OC)cc(OC)c12`, the IC50 result (on Protein FosB; in assay [4]) was “Not Active” in each case.

In the case of `CCOC(=O)C1Nc2c(OC)cccc2C2C=CCC12` (configuration not stated), the pIC50 (on Protein FosB; in assay [1]) was below 4.00 throughout.

Consider `CCOC(=O)c1nc2c(C)cccc2c2c1CCC2`, for which the pIC50 (on Protein FosB; in assay [1]) was below 4.00 each time.
